Assays:
[1] = test system: iNOS, COX2, IL-6 and TNF-α protein expression; assay: Western blot of inflammatory protein expression in LPS-treated RAW264.7 cells; assay type: cell-based; conditions: RAW264.7, 2, 1, 0.5 µM 1 h, then LPS 500 ng/mL 24 h
Procedure, shortened: (§1)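 RAW264.7 cells (2 × 10^6/well) were cultured overnight, pretreated 1 h with test compound at 2, 1 or 0.5 µM, then stimulated with LPS 0.5 µg/mL. Lysis was in RIPA, followed by SDS-PAGE and PVDF transfer. Primary antibodies (1:1000) were applied overnight at 4 °C, then HRP secondary for 1 h, with ECL detection and β-actin reference. Three repeats; densitometry given as mean ± SD.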

[2] = test system: DSS-induced acute colitis in mice; assay: DSS-induced acute colitis model in mice; assay type: in vivo, C57BL/6 mice; conditions: for MPO in colon tissue: day 7, E2 20 mg/kg, sulfasalazine 200 mg/kg, oral
Procedure, shortened: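 Male C57BL/6 mice (16–18 g; n=10 per group) received 5% (wt/vol) DSS in drinking water on days 1–7. Test compound (10 or 20 mg/kg) or sulfasalazine 200 mg/kg was given by gavage in 0.5% CMC-Na on days 1–7; control groups received vehicle. Weight, stool and DAI were scored daily. On day 8: serum ELISA (TNF-α, IL-1β, IL-6), colon length, histology, and colon MPO. Values are mean ± SEM.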

[3] = test system: phosphorylation of IκB and p65 (NF-κB signalling pathway); assay: Western blot of NF-κB signalling pathway in LPS-treated RAW264.7 cells; assay type: cell-based; conditions: RAW264.7, 2, 1, 0.5 µM 1 h, then LPS 500 ng/mL 30 min
Procedure, shortened: as §1

[4] = test system: p-p38, p-ERK and p-JNK (MAPK signalling pathway); assay: Western blot of MAPKs signalling pathway in LPS-treated RAW264.7 cells; assay type: cell-based; conditions: RAW264.7, 2, 1, 0.5 µM 1 h, then LPS 500 ng/mL 30 min

SMILES	Expression of iNOS, COX2, IL-6 and TNF-α protein [1]	DSS treatment-induced shortening of colon length ([2]; 5% DSS days 1-7, oral E2 10 and 20 mg/kg)	Histopathological symptoms of colon ([2]; 5% DSS days 1-7, oral E2, vs model group)	Levels of COX-2, p-NF-κB and p-Stat3 expression in colon (Western blot) ([2]; DSS-treated mice, oral E2)	Levels of TNF-α, IL-1β and IL-6 in serum (ELISA) ([2]; DSS-treated mice, oral E2)	mRNA expression levels of TNF-α, IL-1β, IL-6, iNOS, COX-2 and TLR4 in colon tissue ([2]; DSS-treated mice, oral E2, RT-qPCR)	MPO in colon tissue [2]	Phosphorylation of IκB and p65 proteins [3]	Expression of p-p38, p-ERK and p-JNK [4]
C#CCOc1ccc(/C=C/c2cc(OC)cc(OC)c2-c2cnnn2C(=O)NCCC)cc1 [E2]	significantly inhibited	significantly attenuated	significantly improved these symptoms	decreased	significantly decreased	alleviated	significantly reduced	inhibited	inhibits the expression of p-p38, p-ERK, and p-JNK in a dose-dependent manner
O=C(O)c1cc(/N=N/c2ccc(S(=O)(=O)Nc3ccccn3)cc2)ccc1O [sulfasalazine, Sulfasalazine, reference compound]	–	–	–	–	–	–	significantly reduced	–	–
